Here are results for 71 compounds from ChEMBL document CHEMBL4393692, “Thiazolidinone/thiazole based hybrids - New class of antitrypanosomal agents” (Eur J Med Chem, 2019).

pIC50: −log10 of the molar value. Some results are limits rather than exact numbers.

As usually defined, the pIC50 is −log10 of the IC50, conventionally taken in molar units.

Data set [1] can be described thus: Cytotoxicity against human AB943 cells assessed as reduction in cell viability after 5 days resazurin dye based fluorescence assay. The conditions noted are these: 120 h. Summed up: (§1)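 Human primary fibroblasts grown in RPMI with 25 mM HEPES pH 7.3 and 10% FCS, 37°C, 5% CO2. After trypsinisation, seeded at 5000 cells/well and incubated 24 h. Then washed and exposed to two-fold drug dilutions, final DMSO below 1%, for 5 days. Resazurin added, fluorescence read (ex 530/em 590 nm) after 4 h. Growth inhibition vs DMSO control. SI = IC50 fibroblast / IC50 T. b. gambiense.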
In general terms: The colour change of resazurin is a common sign of viable cells or microbes.

Data set [2] relates to Trypanosoma brucei gambiense. Description: Antitrypanosomal activity against bloodstream form of Trypanosoma brucei gambiense Feo reduction in parasite growth after 72 hrs by resazurin dye based fluorescence assay. The format is functional, organism-based. In outline:
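Bloodstream parasites cultured in HMI9 with 10% FCS at 37°C under 5% CO2. Log-phase cells harvested at 3000xg, plated at 10^5 cells/ml with dilutions from 10 down to 0.625 µg/ml (DMSO stocks) for 72 h. Resazurin added at 45 µM final, fluorescence read after a further 4 h. Inhibition vs DMSO control. IC50 from dose-response curve, mean ± SD of three independent experiments.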

A short description of data set [3]: Selectivity index, ratio of IC50 for human AB943 cells to IC50 of bloodstream form of Trypanosoma brucei gambiense Feo. The conditions noted are these: read-out: Ratio IC50. The format is toxicity. In outline:
as §1

As for `CCC1S/C(=N\N=C\c2c(-c3ccc([N+](=O)[O-])cc3)[nH]c3ccccc23)N(c2ccc(O)cc2)C1=O` (stereo not drawn), the pIC50 was 5.07 in data set [1] and 6.85 in data set [2]. Further, the selectivity ratio in data set [3] was 60.
The compound `C=CCSc1nn2c(/C=N/N=C3\SCC(=O)N3c3ccc(O)cc3)c(-c3ccccc3)nc2s1` gave a pIC50 in data set [2] of under 4.70.
For `O=C1CS/C(=N\N=C\c2c(-c3ccccc3)[nH]c3ccccc23)N1`, the pIC50 is 4.88 in data set [1] and 6.64 in data set [2]. Besides, in data set [3], the selectivity ratio was determined as 57.
The compound `CCC1S/C(=N\N=C\c2c(-c3ccc(Cl)cc3)[nH]c3ccccc23)N(Cc2ccco2)C1=O` (stereo not drawn) had a pIC50 in data set [2] of 5.77.
On the same count and under the same terms, then `C=CCSc1nn2c(C=O)c(-c3ccccc3)nc2s1`, with 4.63.
With `C=CCSc1nn2c(/C=N/N=C3/NC(=O)C(CC)S3)c(-c3ccccc3)nc2s1` (stereo not drawn), in data set [2], the pIC50 was 4.69.
`O=C1CS/C(=N\N=C\c2c(-c3ccc(Cl)cc3)[nH]c3ccccc23)N1c1ccc(O)cc1`: the pIC50 was under 4.00 in data set [1] and 6.09 in data set [2]. In data set [3], the selectivity ratio is over 130.
`CCc1nn2c(/C=N/N=C3/NC(=O)C(C)S3)c(-c3ccccc3)nc2s1` (stereo not drawn): in data set [2], the pIC50 is under 4.60.
The same measure, in the same setting: then `C=CCSc1nn2c(/C=N/N=C3/NC(=O)C(CC(=O)O)S3)c(-c3ccccc3)nc2s1` (stereo not drawn), with under 4.70; and `CCOC(=O)c1s/c(=N\N=C\c2c(-c3ccccc3)nc3sc(CC)nn23)[nH]c1C`, with 5.57.
As for `CCc1nn2c(/C=N/N=c3\scc(-c4ccc(Br)cc4)n3-c3ccc(O)cc3)c(-c3ccc([N+](=O)[O-])cc3)nc2s1`, the pIC50 in data set [2] was 6.23.
In the case of `C=CCSc1nn2c(/C=N/NC(N)=S)c(-c3ccccc3)nc2s1`, in data set [2], the pIC50 is 5.21.
On the same count and under the same terms, then `CCOC(=O)CSc1nn2c(/C=N/N=C3/NC(=O)C(CC)S3)c(-c3ccccc3)nc2s1` (stereo not drawn), with 5.04; and `CCc1nn2c(/C=N/NC(=S)Nc3ccc(O)cc3)c(-c3ccccc3)nc2s1`, with 5.59; and `CC(=O)OCCC1S/C(=N\N=C\c2c(-c3ccc(Cl)cc3)[nH]c3ccccc23)N(Cc2ccco2)C1=O` (stereo not drawn), with 5.80.
The same measure, in the same setting: then `Clc1ccc(-c2[nH]c3ccccc3c2/C=N/Nc2nc(-c3ccc(Br)cc3)cs2)cc1`, with 5.82; and `CCOC(=O)c1s/c(=N\N=C\c2c(-c3ccc(Br)cc3)nc3sc(CC)nn23)[nH]c1C`, with 5.13.
Regarding `CCc1nn2c(/C=N/N=C3\SC(C)C(=O)N3c3ccc(O)cc3)c(-c3ccc(Br)cc3)nc2s1` (stereo not drawn), in data set [2], the pIC50 is 5.82.
Still for that read-out and setting: under `CC(=O)OCCC1S/C(=N\N=C\c2c(-c3ccc(Br)cc3)[nH]c3ccccc23)NC1=O` (stereo not drawn) stands 5.87.
For `C=CCSc1nn2c(/C=N/N=c3/[nH]c(C)c(C(=O)OCC)s3)c(-c3ccccc3)nc2s1`, the pIC50 in data set [1] is 5.36; in data set [2] it was 6.19. Besides, the selectivity ratio in data set [3] stood at 7.
`O=[N+]([O-])c1ccc(-c2[nH]c3ccccc3c2/C=N/N=c2\scc(-c3ccc([N+](=O)[O-])cc3)n2-c2ccc(O)cc2)cc1` showed a pIC50 in data set [2] of 5.82.
As to `C=CCSc1nn2c(/C=N/N=C3\SC(CC)C(=O)N3c3ccc(O)cc3)c(-c3ccccc3)nc2s1` (stereo not drawn), the values for the negative-log IC50 (pIC50) in data set [1] and in data set [2] were under 4.05 and 5.44, respectively. In addition, the selectivity ratio in data set [3] is over 26.
For the compound `CCc1nn2c(/C=N/N=C3/NC(=O)C(CC)S3)c(-c3ccc([N+](=O)[O-])cc3)nc2s1` (stereo not drawn), the pIC50 in data set [2] is under 4.70.
Still for that read-out and setting: then `CCc1nn2c(/C=N/N=C3\SC(CCOC(C)=O)C(=O)N3c3ccc(O)cc3)c(-c3ccc([N+](=O)[O-])cc3)nc2s1` (stereo not drawn), with 4.95.
Still for that read-out and setting: under `CCc1nn2c(/C=N/N=C3/NC(=O)C(CCOC(C)=O)S3)c(-c3ccc([N+](=O)[O-])cc3)nc2s1` (stereo not drawn) stands 4.79; under `CCc1nn2c(/C=N/N=C3\SC(C)C(=O)N3c3ccc(O)cc3)c(-c3ccccc3)nc2s1` (stereo not drawn), 5.32.
Same read-out and setting: under `CCOC(=O)c1s/c(=N\N=C\c2c(-c3ccc(Br)cc3)nc3sc(CC)nn23)n(-c2ccc(O)cc2)c1C` stands 6.00.
`CCc1nn2c(/C=N/N=C3/NC(=O)C(CC)S3)c(-c3ccccc3)nc2s1` (stereo not drawn) gave a pIC50 in data set [2] of 5.43.
As for `CCc1nn2c(/C=N/N=C3\SCC(=O)N3c3ccc(O)cc3)c(-c3ccccc3)nc2s1`, in data set [2], the pIC50 was 5.04.
Same read-out and setting: under `CCC1S/C(=N\N=C\c2c(-c3ccc(Cl)cc3)[nH]c3ccccc23)NC1=O` (stereo not drawn) stands 5.85; under `CCc1nn2c(/C=N/N=c3/[nH]c(-c4ccc([N+](=O)[O-])cc4)cs3)c(-c3ccc(Br)cc3)nc2s1`, 5.04; under `CCc1nn2c(/C=N/N=C3\SC(CC)C(=O)N3c3ccc(O)cc3)c(-c3ccc(Br)cc3)nc2s1` (stereo not drawn), 5.82.
Still for that read-out and setting: under `C=CCSc1nn2cc(-c3ccccc3)nc2s1` stands 4.57; under `CC1S/C(=N\N=C\c2c(-c3ccc(Cl)cc3)[nH]c3ccccc23)N(Cc2ccco2)C1=O` (stereo not drawn), 5.77.
On the same count and under the same terms, then `CCOC(=O)CSc1nn2cc(-c3ccccc3)nc2s1`, with under 4.52; and `CCc1nn2c(/C=N/N=c3\scc(-c4ccc([N+](=O)[O-])cc4)n3-c3ccc(O)cc3)c(-c3ccc([N+](=O)[O-])cc3)nc2s1`, with 5.59.
In the case of `CCc1nn2c(/C=N/N=c3/[nH]c(-c4ccc(Br)cc4)cs3)c(-c3ccc([N+](=O)[O-])cc3)nc2s1`, the pIC50 in data set [1] is under 4.05; in data set [2], 5.92. In data set [3], the selectivity ratio is over 70.
With `C=CCSc1nn2c(/C=N/NC(=S)Nc3ccc(O)cc3)c(-c3ccccc3)nc2s1`, the pIC50 in data set [2] is under 4.30.
In turn, `CCc1nn2c(/C=N/NC(N)=S)c(-c3ccc([N+](=O)[O-])cc3)nc2s1` had a pIC50 in data set [2] of under 4.60.
On the same count and under the same terms, under `CCOC(=O)CSc1nn2c(/C=N/N=C3/NC(=O)C(C)S3)c(-c3ccccc3)nc2s1` (stereo not drawn) stands 5.41.
Still for that read-out and setting: under `O=C1CS/C(=N\N=C\c2c(-c3ccc(Cl)cc3)[nH]c3ccccc23)N1Cc1ccco1` stands 5.14.
Take `CCC1S/C(=N\N=C\c2c(-c3ccc(Br)cc3)[nH]c3ccccc23)NC1=O` (stereo not drawn): in data set [2], the pIC50 was 5.82.
Same read-out and setting: under `CC1S/C(=N\N=C\c2c(-c3ccc([N+](=O)[O-])cc3)[nH]c3ccccc23)NC1=O` (stereo not drawn) stands 5.33; under `O=[N+]([O-])c1ccc(-c2[nH]c3ccccc3c2/C=N/Nc2nc(-c3ccccc3)cs2)cc1`, 5.22; under `CCc1nn2c(/C=N/N=C3/NC(=O)C(CCOC(C)=O)S3)c(-c3ccccc3)nc2s1` (stereo not drawn), 4.93.
The same measure, in the same setting: then `CCC1S/C(=N\N=C\c2c(-c3ccc([N+](=O)[O-])cc3)[nH]c3ccccc23)NC1=O` (stereo not drawn), with 5.21; and `C=CCSc1nn2c(/C=N/N=C3/NC(=O)CS3)c(-c3ccccc3)nc2s1`, with 5.41.
Same read-out and setting: then `CCc1nn2c(/C=N/N=C3\SC(CCOC(C)=O)C(=O)N3c3ccc(O)cc3)c(-c3ccccc3)nc2s1` (stereo not drawn), with 5.57.
`CCc1nn2c(/C=N/NC(=S)Nc3ccc(O)cc3)c(-c3ccc(Br)cc3)nc2s1` gave a pIC50 in data set [2] of 5.82.
Same read-out and setting: then `CCc1nn2c(C=O)c(-c3ccccc3)nc2s1`, with under 4.40; and `C=CCSc1nn2c(/C=N/N=C3/NC(=O)C(C)S3)c(-c3ccccc3)nc2s1` (stereo not drawn), with 5.36; and `CCc1nn2c(/C=N/N=C3\SC(CC)C(=O)N3c3ccc(O)cc3)c(-c3ccccc3)nc2s1` (stereo not drawn), with under 4.70.
As to `CCc1nn2c(/C=N/NC(=S)Nc3ccc(O)cc3)c(-c3ccc([N+](=O)[O-])cc3)nc2s1`, the pIC50 in data set [2] is 4.83.
Still for that read-out and setting: then `CCc1nn2c(/C=N/N=c3\scc(-c4ccccc4)n3-c3ccc(O)cc3)c(-c3ccccc3)nc2s1`, with 5.52.
In the case of `CCc1nn2c(/C=N/NC(N)=S)c(-c3ccccc3)nc2s1`, in data set [2], the pIC50 is 4.68.
On the same count and under the same terms, under `CCc1nn2c(/C=N/N=c3/[nH]c(-c4ccc([N+](=O)[O-])cc4)cs3)c(-c3ccc([N+](=O)[O-])cc3)nc2s1` stands 5.36; under `CCc1nn2cc(-c3ccccc3)nc2s1`, under 4.40.
Still for that read-out and setting: then `CCc1nn2c(/C=N/NC(N)=S)c(-c3ccc(Br)cc3)nc2s1`, with under 4.60; and `C=CCSc1nn2c(/C=N/N=C3\SC(CCOC(C)=O)C(=O)N3c3ccc(O)cc3)c(-c3ccccc3)nc2s1` (stereo not drawn), with 6.00; and `CCOC(=O)c1s/c(=N\N=C\c2c(-c3ccc([N+](=O)[O-])cc3)nc3sc(CC)nn23)[nH]c1C`, with under 4.70.
On the same count and under the same terms, under `CCc1nn2c(/C=N/N=C3/NC(=O)C(CCOC(C)=O)S3)c(-c3ccc(Br)cc3)nc2s1` (stereo not drawn) stands 5.49; under `O=C1N/C(=N/N=C/c2c(-c3ccc(Br)cc3)[nH]c3ccccc23)SC1CCO` (stereo not drawn), 5.48.
`CC1S/C(=N\N=C\c2c(-c3ccc(Cl)cc3)[nH]c3ccccc23)N(c2ccc(O)cc2)C1=O` (stereo not drawn): in data set [2], the pIC50 was 5.93.
Still for that read-out and setting: then `CCc1nn2c(/C=N/N=C3/NC(=O)CS3)c(-c3ccccc3)nc2s1`, with 4.74; and `CC(=O)OCCC1S/C(=N\N=C\c2c(-c3ccc(Cl)cc3)[nH]c3ccccc23)NC1=O` (stereo not drawn), with 5.87; and `CCc1nn2c(/C=N/N=c3/[nH]c(-c4ccc([N+](=O)[O-])cc4)cs3)c(-c3ccccc3)nc2s1`, with 4.99.
Still for that read-out and setting: under `CCOC(=O)c1sc(N/N=C/c2c(-c3ccc([N+](=O)[O-])cc3)[nH]c3ccccc23)nc1C` stands 6.13; under `CC1S/C(=N\N=C\c2c(-c3ccc(Br)cc3)[nH]c3ccccc23)NC1=O` (stereo not drawn), 5.87; under `CCc1nn2c(/C=N/N=C3/NC(=O)C(C)S3)c(-c3ccc(Br)cc3)nc2s1` (stereo not drawn), 5.02.
`C=CCSc1nn2c(/C=N/N=C3\SC(C)C(=O)N3c3ccc(O)cc3)c(-c3ccccc3)nc2s1` (stereo not drawn): the pIC50 in data set [2] was under 4.70.
Same read-out and setting: then `CCc1nn2c(/C=N/N=C3/NC(=O)C(CC)S3)c(-c3ccc(Br)cc3)nc2s1` (stereo not drawn), with 4.86.
